Laboratory results: ChEMBL document CHEMBL3864121, “Development of ebsulfur analogues as potent antibacterials against methicillin-resistant Staphylococcus aureus” (Bioorg Med Chem, 2016)
Values after ≈ are worked out from the molar mass of the structure shown.

Key:
Assay type in all cases: functional
[1] = system: Staphylococcus aureus; test: Antibacterial activity against methicillin-sensitive Staphylococcus aureus ATCC 25923 measured after overnight incubation by broth double-dilution method
How it was run: (§1)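 MIC by broth double-dilution in liquid Mueller-Hinton medium. Values are reported in µg/mL.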

[2] = system: Staphylococcus aureus; test: Antibacterial activity against methicillin-resistant Staphylococcus aureus C14 measured after overnight incubation by broth double-dilution method; how it was run: as §1
[3] = system: Staphylococcus aureus; test: Antibacterial activity against methicillin-resistant Staphylococcus aureus C2 measured after overnight incubation by broth double-dilution method; how it was run: as §1
[4] = system: Staphylococcus aureus; test: Antibacterial activity against methicillin-resistant Staphylococcus aureus C7 measured after overnight incubation by broth double-dilution method; how it was run: as §1
[5] = system: Staphylococcus aureus; test: Antibacterial activity against methicillin-resistant Staphylococcus aureus G14 measured after overnight incubation by broth double-dilution method; how it was run: as §1
[6] = system: Staphylococcus aureus; test: Antibacterial activity against methicillin-resistant Staphylococcus aureus C19 measured after overnight incubation by broth double-dilution method; how it was run: as §1
[7] = system: Staphylococcus aureus; test: Antibacterial activity against methicillin-sensitive Staphylococcus aureus ATCC 29213 measured after overnight incubation by broth double-dilution method; how it was run: as §1
[8] = system: Staphylococcus aureus; test: Antibacterial activity against methicillin-resistant Staphylococcus aureus NRS77 measured after overnight incubation by broth double-dilution method; how it was run: as §1
[9] = system: Staphylococcus aureus; test: Antibacterial activity against methicillin-resistant Staphylococcus aureus BRS3 measured after overnight incubation by broth double-dilution method; how it was run: as §1
[10] = system: Staphylococcus aureus; test: Antibacterial activity against methicillin-resistant Staphylococcus aureus S14 measured after overnight incubation by broth double-dilution method; how it was run: as §1
[11] = system: Staphylococcus aureus; test: Antibacterial activity against methicillin-resistant Staphylococcus aureus C16 measured after overnight incubation by broth double-dilution method; how it was run: as §1
[12] = system: Staphylococcus aureus; test: Antibacterial activity against methicillin-resistant Staphylococcus aureus S17 measured after overnight incubation by broth double-dilution method; how it was run: as §1
[13] = system: Staphylococcus aureus; test: Antibacterial activity against methicillin-resistant Staphylococcus aureus S22 measured after overnight incubation by broth double-dilution method; how it was run: as §1
[14] = system: Enterococcus; test: Antibacterial activity against Vancomycin-resistant Enterococcus measured after overnight incubation by broth double-dilution method; how it was run: as §1
[15] = system: Staphylococcus epidermidis; test: Antibacterial activity against Staphylococcus epidermidis ATCC 35984 measured after overnight incubation by broth double-dilution method; conditions: RP62A
How it was run: (§2)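 MIC by broth double-dilution in Mueller-Hinton medium. Re-testing at the time-kill inoculum used 1×10^6 CFU/mL.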

[16] = system: Staphylococcus aureus; test: Antibacterial activity against methicillin-sensitive Staphylococcus aureus ATCC 6538 measured after overnight incubation by broth double-dilution method; how it was run: as §1
[17] = system: Staphylococcus aureus; test: Antibacterial activity against methicillin-resistant Staphylococcus aureus 2 measured after overnight incubation by broth double-dilution method; how it was run: as §1
[18] = system: Staphylococcus aureus; test: Antibacterial activity against methicillin-resistant Staphylococcus aureus G12 measured after overnight incubation by broth double-dilution method; how it was run: as §1
[19] = system: Staphylococcus aureus; test: Antibacterial activity against methicillin-resistant Staphylococcus aureus S24 measured after overnight incubation by broth double-dilution method; how it was run: as §1
[20] = system: Mycolicibacterium smegmatis; test: Antibacterial activity against Mycobacterium smegmatis MC2-155 measured after overnight incubation by broth double-dilution method; conditions: str. MC2 155; how it was run: as §1
[21] = system: Staphylococcus aureus; test: Antibacterial activity against methicillin-resistant Staphylococcus aureus USA300 measured after overnight incubation by broth double-dilution method; how it was run: as §1
[22] = system: Enterococcus faecalis; test: Antibacterial activity against Enterococcus faecalis ATCC 49533 measured after overnight incubation by broth double-dilution method; how it was run: as §2
[23] = system: Staphylococcus aureus; test: Antibacterial activity against methicillin-resistant Staphylococcus aureus 1 measured after overnight incubation by broth double-dilution method; how it was run: as §1
[24] = system: Staphylococcus aureus; test: Antibacterial activity against methicillin-resistant Staphylococcus aureus NRS4 measured after overnight incubation by broth double-dilution method; how it was run: as §1
[25] = system: Staphylococcus aureus; test: Antibacterial activity against methicillin-resistant Staphylococcus aureus USA600 measured after overnight incubation by broth double-dilution method; how it was run: as §1
[26] = system: Staphylococcus aureus; test: Antibacterial activity against methicillin-resistant Staphylococcus aureus NRS51 measured after overnight incubation by broth double-dilution method; how it was run: as §1
[27] = system: Staphylococcus aureus; test: Antibacterial activity against methicillin-resistant Staphylococcus aureus G6 measured after overnight incubation by broth double-dilution method; how it was run: as §1
[28] = system: Enterococcus faecalis; test: Antibacterial activity against Enterococcus faecalis ATCC 29212 measured after overnight incubation by broth double-dilution method; how it was run: as §2
[29] = system: Staphylococcus aureus; test: Antibacterial activity against methicillin-resistant Staphylococcus aureus USA100 measured after overnight incubation by broth double-dilution method; how it was run: as §1
[30] = system: Enterococcus faecium; test: Antibacterial activity against Enterococcus faecium BM4105-RF measured after overnight incubation by broth double-dilution method; how it was run: as §1
[31] = system: Staphylococcus aureus; test: Antibacterial activity against methicillin-resistant Staphylococcus aureus USA200 measured after overnight incubation by broth double-dilution method; how it was run: as §1
[32] = system: Staphylococcus aureus; test: Antibacterial activity against methicillin-resistant Staphylococcus aureus G1 measured after overnight incubation by broth double-dilution method; how it was run: as §1
[33] = system: Staphylococcus aureus; test: Antibacterial activity against methicillin-resistant Staphylococcus aureus ATCC 33591 measured after overnight incubation by broth double-dilution method; how it was run: as §1
[34] = system: Listeria monocytogenes; test: Antibacterial activity against Listeria monocytogenes ATCC 19115 measured after overnight incubation by broth double-dilution method; how it was run: as §2
[35] = system: Staphylococcus aureus; test: Antibacterial activity against methicillin-resistant Staphylococcus aureus C1 measured after overnight incubation by broth double-dilution method; how it was run: as §1

Compound	MIC [1]	MIC [2]	MIC [3]	MIC [4]	MIC [5]	MIC [6]	MIC [7]	MIC [8]	MIC [9]	MIC [10]	MIC [11]	MIC [12]	MIC [13]	MIC [14]	MIC [15]	MIC [16]	MIC [17]	MIC [18]	MIC [19]	MIC [20]	further results
O=c1c2ccccc2sn1C1CCCCC1	3.9 µg/mL (≈ 16.7 µM)	2 µg/mL (≈ 8.57 µM)	3.9 µg/mL (≈ 16.7 µM)	3.9 µg/mL (≈ 16.7 µM)	3.9 µg/mL (≈ 16.7 µM)	3.9 µg/mL (≈ 16.7 µM)	3.8 µg/mL (≈ 16.3 µM)	3.9 µg/mL (≈ 16.7 µM)	7.8 µg/mL (≈ 33.4 µM)	0.5 µg/mL (≈ 2.14 µM)	3.9 µg/mL (≈ 16.7 µM)	7.8 µg/mL (≈ 33.4 µM)	7.8 µg/mL (≈ 33.4 µM)	2 µg/mL (≈ 8.57 µM)	2 µg/mL (≈ 8.57 µM)	7.8 µg/mL (≈ 33.4 µM)	3.9 µg/mL (≈ 16.7 µM)	3.9 µg/mL (≈ 16.7 µM)	3.9 µg/mL (≈ 16.7 µM)	2 µg/mL (≈ 8.57 µM)	MIC [21]: 7.8 µg/mL (≈ 33.4 µM); MIC [22]: > 125 µg/mL; MIC [23]: 2 µg/mL (≈ 8.57 µM); MIC [24]: 3.9 µg/mL (≈ 16.7 µM); MIC [25]: 7.8 µg/mL (≈ 33.4 µM); MIC [26]: 3.9 µg/mL (≈ 16.7 µM); MIC [27]: 3.9 µg/mL (≈ 16.7 µM); MIC [28]: > 125 µg/mL; MIC [29]: 7.8 µg/mL (≈ 33.4 µM); MIC [30]: > 125 µg/mL; MIC [31]: 7.8 µg/mL (≈ 33.4 µM); MIC [32]: 2 µg/mL (≈ 8.57 µM); MIC [33]: 2 µg/mL (≈ 8.57 µM); MIC [34]: 3.9 µg/mL (≈ 16.7 µM); MIC [35]: 2 µg/mL (≈ 8.57 µM)
CCCCCCCCCCCCn1sc2ccccc2c1=O	3.9 µg/mL (≈ 12.2 µM)	15.6 µg/mL (≈ 48.8 µM)	1 µg/mL (≈ 3.13 µM)	2 µg/mL (≈ 6.26 µM)	2 µg/mL (≈ 6.26 µM)	1 µg/mL (≈ 3.13 µM)	3.9 µg/mL (≈ 12.2 µM)	2 µg/mL (≈ 6.26 µM)	15.6 µg/mL (≈ 48.8 µM)	1 µg/mL (≈ 3.13 µM)	3.9 µg/mL (≈ 12.2 µM)	1 µg/mL (≈ 3.13 µM)	3.9 µg/mL (≈ 12.2 µM)	1 µg/mL (≈ 3.13 µM)	0.25 µg/mL (≈ 0.782 µM)	62.5 µg/mL (≈ 196 µM)	1 µg/mL (≈ 3.13 µM)	1 µg/mL (≈ 3.13 µM)	1 µg/mL (≈ 3.13 µM)	7.8 µg/mL (≈ 24.4 µM)	MIC [21]: 7.8 µg/mL (≈ 24.4 µM); MIC [22]: > 125 µg/mL; MIC [23]: 0.25 µg/mL (≈ 0.782 µM); MIC [24]: 3.9 µg/mL (≈ 12.2 µM); MIC [25]: 7.8 µg/mL (≈ 24.4 µM); MIC [26]: 3.9 µg/mL (≈ 12.2 µM); MIC [27]: 1 µg/mL (≈ 3.13 µM); MIC [28]: > 125 µg/mL; MIC [29]: 3.9 µg/mL (≈ 12.2 µM); MIC [30]: 3.9 µg/mL (≈ 12.2 µM); MIC [31]: 7.8 µg/mL (≈ 24.4 µM); MIC [32]: 0.5 µg/mL (≈ 1.56 µM); MIC [33]: 2 µg/mL (≈ 6.26 µM); MIC [34]: 15.6 µg/mL (≈ 48.8 µM); MIC [35]: 3.9 µg/mL (≈ 12.2 µM)
CC(C)CCn1sc2ccccc2c1=O	> 125 µg/mL	3.9 µg/mL (≈ 17.6 µM)	3.9 µg/mL (≈ 17.6 µM)	3.9 µg/mL (≈ 17.6 µM)	7.8 µg/mL (≈ 35.2 µM)	3.9 µg/mL (≈ 17.6 µM)	3.9 µg/mL (≈ 17.6 µM)	3.9 µg/mL (≈ 17.6 µM)	3.9 µg/mL (≈ 17.6 µM)	1 µg/mL (≈ 4.52 µM)	7.8 µg/mL (≈ 35.2 µM)	3.9 µg/mL (≈ 17.6 µM)	7.8 µg/mL (≈ 35.2 µM)	2 µg/mL (≈ 9.04 µM)	3.9 µg/mL (≈ 17.6 µM)	3.9 µg/mL (≈ 17.6 µM)	7.8 µg/mL (≈ 35.2 µM)	3.9 µg/mL (≈ 17.6 µM)	3.9 µg/mL (≈ 17.6 µM)	3.9 µg/mL (≈ 17.6 µM)	MIC [21]: 7.8 µg/mL (≈ 35.2 µM); MIC [22]: 15.6 µg/mL (≈ 70.5 µM); MIC [23]: 3.9 µg/mL (≈ 17.6 µM); MIC [24]: 3.9 µg/mL (≈ 17.6 µM); MIC [25]: 7.8 µg/mL (≈ 35.2 µM); MIC [26]: 7.8 µg/mL (≈ 35.2 µM); MIC [27]: 3.9 µg/mL (≈ 17.6 µM); MIC [28]: 7.8 µg/mL (≈ 35.2 µM); MIC [29]: 7.8 µg/mL (≈ 35.2 µM); MIC [30]: 7.8 µg/mL (≈ 35.2 µM); MIC [31]: 7.8 µg/mL (≈ 35.2 µM); MIC [32]: 2 µg/mL (≈ 9.04 µM); MIC [33]: > 125 µg/mL; MIC [34]: > 125 µg/mL; MIC [35]: 3.9 µg/mL (≈ 17.6 µM)
CC(C)CCn1c(=O)c2ccccc2[s+]1[O-] (stereo not given)	> 125 µg/mL	> 125 µg/mL	> 125 µg/mL	> 125 µg/mL	> 125 µg/mL	> 125 µg/mL	> 125 µg/mL	> 125 µg/mL	> 125 µg/mL	> 125 µg/mL	> 125 µg/mL	> 125 µg/mL	> 125 µg/mL	> 125 µg/mL	> 125 µg/mL	> 125 µg/mL	> 125 µg/mL	> 125 µg/mL	> 125 µg/mL	> 125 µg/mL	MIC [21]: > 125 µg/mL; MIC [22]: > 125 µg/mL; MIC [23]: > 125 µg/mL; MIC [24]: > 125 µg/mL; MIC [25]: > 125 µg/mL; MIC [26]: > 125 µg/mL; MIC [27]: > 125 µg/mL; MIC [28]: > 125 µg/mL; MIC [29]: > 125 µg/mL; MIC [30]: > 125 µg/mL; MIC [31]: > 125 µg/mL; MIC [32]: > 125 µg/mL; MIC [33]: > 125 µg/mL; MIC [34]: > 125 µg/mL; MIC [35]: > 125 µg/mL
